Measured values reported in ChEMBL document CHEMBL5344428, “Discovery, Crystallographic Studies, and Mechanistic Investigations of Novel Phenylalanine Derivatives Bearing a Quinazolin-4-one Scaffold as Potent HIV Capsid Modulators” (J Med Chem, 2023).

Columns and labels:
[1] = Selectivity index, ratio of CC50 for cytotoxicity against human MT4 cells to EC50 for antiviral activity against HIV1 IIIB infected in human MT4 cells; format: toxicity, cell-based; conditions: read-out: Ratio CC50/EC50
Summary of the method: (§1)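 SI is CC50 divided by EC50. CC50 comes from MTT viability of uninfected MT-4 cells. EC50 comes from MTT-read protection of MT-4 cells infected with HIV-1 IIIB or HIV-2 ROD. Each value was run in at least triplicate.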

[2] = Selectivity index, ratio of CC50 for cytotoxicity against human MT4 cells to EC50 for antiviral activity against HIV2 ROD infected in human MT4 cells; format: toxicity, cell-based; conditions: read-out: Ratio CC50/EC50; summary of the method: as §1
[3] = Selectivity ratio of EC50 for antiviral activity against HIV1 IIIB infected in human MT4 cells to EC50 for antiviral activity against HIV2 ROD infected in human MT4 cells; format: toxicity, cell-based
Summary of the method: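 Ratio is EC50 against HIV-1 IIIB divided by EC50 against HIV-2 ROD. Both EC50 values come from MTT-read protection of infected MT-4 cells.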

[4] = Cytotoxicity against human MT4 cells assessed as reduction in cell viability incubated for 5 days by MTT assay; format: toxicity, cell-based; conditions: MT4 cells, time 5 day
Summary of the method: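 Uninfected MT-4 cells were exposed to compound, and viability was read by the MTT method. […] Each value was run in at least triplicate and averaged from at least three independent experiments.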

[5] = test system: Human immunodeficiency virus 1; test: Antiviral activity against HIV1 IIIB infected in human MT4 cells assessed as reduction in virus induced cytopathic effect measured after 5 days by MTT assay; format: functional, organism-based; conditions: Human immunodeficiency virus 1, IIIB, MT4, 120 h
Summary of the method: (§2)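 MT-4 cells were infected with HIV-1 IIIB or HIV-2 ROD, and cell viability was read by MTT. […] Each value was run in at least triplicate and averaged from at least three independent experiments.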

[6] = test system: Human immunodeficiency virus 2; test: Antiviral activity against HIV2 ROD infected in human MT4 cells assessed as reduction in virus induced cytopathic effect measured after 5 days by MTT assay; format: functional, organism-based; conditions: Human immunodeficiency virus 2, ROD, MT4, 120 h; summary of the method: as §2

Structure (SMILES) | selectivity ratio [1] | selectivity ratio [2] | Ratio EC50 [3] | CC50 at 120 h [4] [µM] | EC50 [5] [µM] | EC50 [6] [µM]
COc1ccc(N(C)C(=O)[C@H](Cc2ccccc2)NC(=O)CN2CCN(C(=O)Cc3c[nH]c4ccc(F)cc34)CC2=O)cc1 | 4.13 | 19.9 | 4.83 | 90.1 | 21.8 | 4.52
COc1ccc(-n2c([C@H](Cc3cc(F)cc(F)c3)NC(=O)CN3CCN(S(=O)(=O)c4ccc([N+](=O)[O-])cc4)CC3)nc3cc(Cl)ccc3c2=O)cc1 | > 278 | > 403 | 1.48 | > 163 | 0.59 | 0.4
COc1ccc(N(C)C(=O)[C@H](Cc2ccccc2)NC(=O)CN2CCN(C(=O)Cc3c(C)[nH]c4ccccc34)CC2=O)cc1 | 7.73 | 13.9 | 1.84 | 108 | 14.3 | 7.74
COc1ccc(-n2c(SCc3ccccn3)nnc2[C@H](Cc2ccccc2)NC(=O)Cc2c(C)[nH]c3ccccc23)cc1 | 9 | 6 | 0.63 | 24.2 | 2.61 | 4.16
COc1ccc(N(C)C(=O)[C@H](Cc2cc(F)cc(F)c2)NC(=O)CN(CC2CCCCC2)C(=O)Cn2nc(C(F)(F)F)cc2C)cc1 | 2 | 2 | 1.22 | 45.7 | 30.3 | 24.9
COc1ccc(N(C)C(=O)[C@H](Cc2cc(F)cc(F)c2)NC(=O)CN(C(=O)Cc2ccc(B3OC(C)(C)C(C)(C)O3)cc2)C2CC2)cc1 | 17 | 9 | 0.53 | 89 | 5.18 | 9.71
COc1ccc(N(C)C(=O)[C@H](Cc2cc(F)cc(F)c2)NC(=O)CN(Cc2ccccc2)C(=O)Cc2c(C)[nH]c3ccccc23)cc1 | 10 | 4 | 0.42 | 28.6 | 2.77 | 6.52
COc1ccc(N(C)C(=O)[C@H](Cc2cc(F)cc(F)c2)NC(=O)CN2CCN(C(=O)Cc3c[nH]c4ccccc34)CC2=O)cc1 | 1.97 | 3.28 | 1.67 | 57.8 | 29.4 | 17.6
COc1ccc(-n2c([C@H](Cc3ccccc3)NC(=O)CN3CCN(S(=O)(=O)c4ccc(N)cc4)CC3)nc3ccccc3c2=O)cc1 | > 291 | > 1250 | 4.27 | > 187 | 0.64 | 0.15
COc1ccc(N(C)C(=O)[C@H](Cc2cc(F)cc(F)c2)NC(=O)CN2CCN(C(=O)c3ccc(NC(=O)C4CC4)cc3)CC2=O)cc1 | 6.17 | 5.87 | 0.95 | 88.6 | 14.4 | 15.1
COc1ccc(-n2c(SCc3ccc(S(N)(=O)=O)cc3)nnc2[C@H](Cc2ccccc2)NC(=O)Cc2c(C)[nH]c3ccccc23)cc1 | > 76 | > 55 | 0.72 | > 187 | 2.47 | 3.42
COc1ccc(-n2c([C@H](Cc3cc(F)cc(F)c3)NC(=O)CN3CCN(S(=O)(=O)c4ccc(N)cc4)CC3)nc3cc(S(C)(=O)=O)ccc3c2=O)cc1 | > 236 | > 1040 | 4.53 | > 160 | 0.68 | 0.15
COc1ccc(N(C)C(=O)[C@H](Cc2cc(F)cc(F)c2)NC(=O)CN(C(=O)Cc2c(C)[nH]c3ccccc23)C2CC2)cc1 | 36 | 6 | 0.18 | 112 | 3.08 | 17.3
COc1ccc(-n2c(SCc3ncccn3)nnc2[C@H](Cc2ccccc2)NC(=O)Cc2c(C)[nH]c3ccccc23)cc1 | 58 | 14 | 0.24 | 106 | 1.81 | 7.43
COc1ccc(-n2c([C@H](Cc3ccccc3)NC(=O)CN3CCN(S(=O)(=O)c4ccc(N)cc4)CC3)nc3cc(S(C)(=O)=O)ccc3c2=O)cc1 | > 43.7 | > 481 | 10.97 | > 168 | 3.84 | 0.35
